Hits are enriched below; roughly 3.8% of the tested compounds scored in any of these assays.
CSC inhib – cancer stem cell inhibition. actives 1.1% (n = 300,000). cancer stem cell-like cells viability, luminescence. inhibition, % at 7.5 µM. AID 2717; in the data active means inhibition above about 75%; inconclusive means no clear call, values can overlap the other calls; tested in HMLE shEcad cells
Beta apoptosis – blocks beta cell apoptosis. protection from apoptosis, % (concentration not given with the values). AID 435005. INS-1E cytokine-induced death, ATP luminescence, 48 h; percent of positive-control rescue, neutral wells zero. actives 0.8% (n = 300,000);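 active means Every replicate reaches about 75%, or at least half do and their mean reaches it too, limit read from the data; inconclusive means At least half of replicates reach the limit but their mean does not; inactive means Under half of replicates reach the limit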;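 further: 0% = cytokine-treated negative control wells and 100% = positive control rescue; higher means more ATP so stronger rescue from cytokine killing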
ANO1 activ – activators or potentiators of mouse TMEM16A chloride channel | Q8BHY3 | B-score at 10 µM | HEK293 TMEM16A/YFP-H148Q/I152L, iodide quench fluorescence; hits give low values | actives 0.3% (n = 340,000);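 active means fluorescence-ratio B-score plate-corrected deviation score at least 3 library SD below zero, with starting fluorescence score within 5 deviations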;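 further: channel opened by trigger with iodide after compound preincubation; score built on the fluorescence ratio of max minus min over baseline; more negative score means more quench and so TMEM16A activation or potentiation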
MC4R ag barr – activates human MC4R beta-arrestin recruitment; P32245; U2OS MC4R beta-arrestin complementation, luminescence; percent of melanotan II response, DMSO zero; activation, % at 8.9 µM; actives 0.98% (n = 360,000);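 active means activation above a per-plate cutoff, the mean activation of sample wells on that plate plus 3 SD, cut at about 8% in these data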
Target sequence (P32245 whole entry, looked up): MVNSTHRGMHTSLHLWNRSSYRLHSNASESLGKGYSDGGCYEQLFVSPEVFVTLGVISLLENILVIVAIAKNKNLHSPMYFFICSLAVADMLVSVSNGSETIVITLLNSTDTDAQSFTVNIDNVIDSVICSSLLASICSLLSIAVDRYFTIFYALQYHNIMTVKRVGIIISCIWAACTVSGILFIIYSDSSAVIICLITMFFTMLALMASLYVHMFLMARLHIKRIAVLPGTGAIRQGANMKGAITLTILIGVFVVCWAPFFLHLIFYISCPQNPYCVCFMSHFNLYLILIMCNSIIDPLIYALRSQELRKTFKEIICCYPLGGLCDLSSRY
MC4R antag cAMP – blocks human MC4R cAMP signaling; MC4R-expressing cells, MTII-stimulated cAMP, LANCE TR-FRET; actives 0.48% (n = 360,000); inhibition, % at 6.5 µM;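 active means inhibition above its plate's cutoff, the mean of tested wells on that plate plus 3 SD, cut at about 29% in these data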;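 further: 0% = Melanotan II alone and 100% = Melanotan II plus saturating MCL0020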
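Assay system: human MC4R-expressing U2OS cells; reagent: Melanotan II stimulation of cells; dosing: 6.5 µM single dose; timing: compound 30 min, challenge 1 h, detection 1 h; signal: TR-FRET cAMP assay; replicates: one well per compound, no replicates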
TMEM16A inh – blocks the mouse calcium-activated chloride channel TMEM16A; Q8BHY3; HEK293 TMEM16A/YFP iodide influx fluorescence, ionomycin; normalized B-score (activity score, 25-100; higher = stronger inhibition) at 10 µM; actives 1.2% (n = 310,000);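 active means ratio plate-corrected score three or more library SD toward inhibition, starting fluorescence score within five deviations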;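 further: score derived from kinetic fluorescence span divided by baseline fluorescence per well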
TMEM16A reconf – re-confirmation of mouse TMEM16A chloride channel inhibitors; shares compounds with TMEM16A inh; HEK293 TMEM16A/YFP-H148Q, iodide quench fluorescence; ionomycin added to raise cell calcium; inhibition, % at 10 µM; actives 39% (n = 2,300); AID 652189;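 active means mean duplicate percent inhibition, scaled so buffer wells are 0 and the reference blocker 100, over three buffer SD above buffer mean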
HEK293 Ca mobil – calcium mobilization counter-screen hit for TMEM16A inhibitor series; TMEM16A/YFP HEK293, Fluo4 calcium mobilization; actives 2% (n = 2,300); calcium response (% of ionomycin), % at 10 µM; shares compounds with TMEM16A inh;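 active means duplicate-averaged calcium signal over 20% of the ionomycin maximum, relative to buffer baseline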;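 further: each well's signal is peak minus trough fluorescence divided by its pre-addition baseline; 0% = buffer wells and 100% = ionomycin wells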
YFP-HEK293 quench – counter-screen for TMEM16A inhibitors: effect in parental YFP-HEK293 cells | iodide YFP quench, ionomycin | shares compounds with TMEM16A inh | 2,300 tested, under 10 active | YFP ratio F(max-min)/F0 at 10 µM;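 active means yellow fluorescent protein signal ratio exceeding the buffer control mean by over 5 SD of those controls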;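 further: ratio is mean of duplicate wells from kinetic YFP trace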
ClC-1 rat inh – selectivity of TMEM16A inhibitors: inhibition of rat ClC-1 chloride channel. CHO ClC-1-YFP, iodide influx fluorescence quench; iodide control reads 0, buffer control 100. shares compounds with TMEM16A inh. 2,300 tested, under 10 active. ratio percent, % at 10 µM;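 active means duplicate-mean ratio percent above the mean of iodide-only control wells, which defines zero, plus 5 of their SD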;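 further: higher percent means stronger block of ClC-1 iodide influx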
Active calls of the source: *; i = inactive; u = inconclusive; x = no result shown.

SMILES | CSC inhib | Beta apoptosis | ANO1 activ | MC4R ag barr | MC4R antag cAMP | TMEM16A inh | TMEM16A reconf | HEK293 Ca mobil | YFP-HEK293 quench | ClC-1 rat inh
COc1ccccc1OCC(=O)NCC1CCCCC1 | -17 | x | i | -2 | -2 | 100* | i | i | -1.1 | -19
Cc1oc2cc([N+](=O)[O-])c(O)c([N+](=O)[O-])c2c1C(=O)c1ccc(Cl)cc1 | 33 | 3 | i | -1 | 8 | 25* | 32%* | i | -0.88 | -16
CC1(C(=O)NCc2ccco2)Cc2c(-c3cccc(C(F)(F)F)c3)ccnc2O1 (centres undefined) | x | x | x | 0 | -9 | x | x | x | x | x
Nc1cc(S(=O)(=O)N2CCCCC2)ccc1Oc1ccc(Cl)cc1 | 1 | 5 | i | 0 | 7 | 100* | i | i | -1.1 | -14
COc1ccc(CN(C)C(=O)c2cccc(NC(=O)CC3SC(N4CCCCC4)=NC3=O)c2)c(OC)c1 (centres undefined) | x | x | i | -1 | 6 | x | x | x | x | x
Cc1ccc(-n2c(SCC(=O)O)nc3c(sc(=S)n3-c3ccc(C)c(C)c3)c2=O)cc1 | x | x | i | 1 | 24 | i | x | x | x | x
CCc1cc(CNC(=O)C2CCC(=O)N(Cc3ccccc3F)C2)on1 (centres undefined) | x | x | x | 0 | 10 | x | x | x | x | x
Cc1cc(C)cc(NC(=O)C2(c3ccccc3)CC2(Cl)Cl)c1 (centres undefined) | -3 | 5 | i | 0 | 11 | 25* | i | i | -1.3 | -6
COC(=O)c1cc(NC(=O)C(C)c2ccc(CC(C)C)cc2)ccc1O (centres undefined) | -2 | 11 | i | 8 | -3 | 25* | 22%* | i | -0.94 | -9
O=C(CNCc1ccccn1)N1CCc2ccccc2C1 | -12 | -3 | i | 0 | -2 | i | x | x | x | x
Cc1ccc(NC(=O)c2ccc(F)cc2)cc1S(=O)(=O)N1CCCCCC1 | 29 | 2 | i | -1 | 18 | i | x | x | x | x
O=C(COc1ccc(F)cc1)c1ccc2c(c1)CCCC2 | -5 | -1 | i | 1 | 5 | 100* | i | i | -1.1 | -20
CCN(Cc1ccccc1)CC(O)COC(c1ccc(OC)cc1)c1ccc(OC)cc1 (centres undefined) | 5 | 2 | i | 7 | 6 | i | x | x | x | x
COc1c(O)cccc1[C@H](O)C1CCN(CCc2ccc(F)cc2)CC1 | -7 | -3 | i | -2 | -5 | i | x | x | x | x
Cc1ccc(C(=O)Nc2cccc(C(F)(F)F)c2)cc1NC(=O)c1csc(-c2ccncc2)n1 | -14 | 4 | i | -1 | 22 | i | x | x | x | x
CC(=O)c1cccc(NC(=S)NC(=O)c2cccc(Cl)c2)c1 | 0 | x | i | 0 | 6 | 25* | i | 28%* | -1.2 | -6
COc1ccccc1OCC(=O)Nc1oc(-c2ccccc2)c(-c2ccccc2)c1C#N | 1 | -1 | i | -1 | 3 | 25* | 29%* | i | -0.65 | -15
CCOC(=O)c1ccc(NC(=S)N2CCN(C)CC2)cc1 | -8 | -6 | i | -1 | 5 | 25* | i | i | -0.84 | 0
COc1ccccc1-c1cc(NC=O)c2ncc(-c3ccc(S(C)(=O)=O)cc3)n2c1 | x | x | x | 2 | -28 | x | x | x | x | x
O=C(Nc1ccc(S(=O)(=O)Nc2cnc3ccccc3n2)cc1)c1ccc(Cl)cc1Cl | 1 | 2 | i | -1 | 6 | i | x | x | x | x

Screening results (PubChem BioAssay)
